According to paper PMC11649739 (Clinical Pharmacokinetics, 2024):
Several values for one entry are separate records, joined by “and”; a condition that tells them apart may be missing. Equal entries are not always repeated. Where two headings read alike, the source gives them in different places.

Tests used:
P-glycoprotein = details: drug interactions; cited from earlier work
cytochrome P450 3A = details: drug interactions; cited from earlier work
[1] = assay type: in vivo, human
In short: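 Ensitrelvir was dosed once daily, 375 mg on day 1 then 125 mg on days 2–5, or 750/250 mg. A population PK model was fitted to 8034 plasma concentrations from 2060 healthy and SARS-CoV-2-infected participants: two-compartment, first-order absorption, with covariates tested on CL/F. Empirical Bayesian estimates from the final model were used to calculate individual exposures for SCORPIO-SR phase III participants.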

[2] = body weight 35.0 and 156.0 kg vs median
[3] = final model no. 511, body weight 62.6 kg
[4] = 125 mg group: 375 mg on day 1 and 125 mg on days 2–5
[5] = 125 mg group: 375 mg on day 1 and 125 mg on days 2–5, Bayesian-estimated
[6] = 125 mg group: 375 mg on day 1 and 125 mg on days 2–5, day 1
[7] = 125 mg group: 375 mg on day 1 and 125 mg on days 2–5, day 5
[8] = 250 mg group: 750 mg on day 1 and 250 mg on days 2–5

Cn1cnc(Cn2c(=O)[nH]/c(=N\c3cc4cn(C)nc4cc3Cl)n(Cc3cc(F)c(F)cc3F)c2=O)n1 [ensitrelvir]
inhibition of P-glycoprotein (P-glycoprotein): inhibits
inhibition of cytochrome P450 3A (cytochrome P450 3A): inhibits
Interindividual variability of CL/F (base model): 28.9%
Interindividual variability of Ka (base model): 88.1%
Interindividual variability of Vc/F (base model): 23.2%
range of the ratios of the minimum and maximum values to the median of BW for AUC [2]: 0.623–1.353
range of the ratios of the minimum and maximum values to the median of BW for Cmax [2]: 0.410–1.741
Interindividual variability of CL/F, Estimate (95% CI) (final model no. 511): 21.3% and 21.3 (19.7–22.8) %
Interindividual variability of Ka, Estimate (95% CI) (final model no. 511): 72.9% and 72.9 (64.3–80.6) %
Interindividual variability of Vc/F, Estimate (95% CI) (final model no. 511): 14.7% and 14.7 (12.8–16.3) %
Intraindividual variability: additive residual error, Estimate (95% CI) (final model no. 511): 0.0317 (0.0224–0.0410) µg/mL
Intraindividual variability: proportional residual error, Estimate (95% CI) (final model no. 511): 19.9 (18.5–21.3) %
Q/F, Estimate (95% CI) (final model no. 511): 0.539 (0.321–0.757) L/h
Vp/F, Estimate (95% CI) (final model no. 511): 2.50 (1.80–3.20) L
CL/F, Estimate (95% CI) [3]: 0.211 (0.208–0.214) L/h
Vc/F, Estimate (95% CI) [3]: 14.7 (13.9–15.5) L
Additive residual error, Bootstrap estimate Median (95% CI) (final model no. 511, bootstrap): 0.0331 (0.00945–0.0570) µg/mL
CL/F, Bootstrap estimate Median (95% CI) (final model no. 511, bootstrap): 0.211 (0.207–0.214) L/h
Effect of body weight on Vc/F, Bootstrap estimate Median (95% CI) (final model no. 511, bootstrap): 1.04 (0.959–1.11)
Effect of food on Ka, Bootstrap estimate Median (95% CI) (final model no. 511, bootstrap): 0.599 (0.447–1.00)
Effect of formulation on Ka, Bootstrap estimate Median (95% CI) (final model no. 511, bootstrap): 0.367 (0.280–0.469)
Interindividual variability of CL/F, Bootstrap estimate Median (95% CI) (final model no. 511, bootstrap): 21.3 (20.0–23.0) %
Interindividual variability of Ka, Bootstrap estimate Median (95% CI) (final model no. 511, bootstrap): 72.1 (64.4–80.4) %
Interindividual variability of Vc/F, Bootstrap estimate Median (95% CI) (final model no. 511, bootstrap): 14.6 (12.7–16.5) %
Ka, Bootstrap estimate Median (95% CI) (final model no. 511, bootstrap): 1.50 (1.23–1.80) 1/h
Proportional residual error, Bootstrap estimate Median (95% CI) (final model no. 511, bootstrap): 19.8 (18.6–21.2) %
Q/F, Bootstrap estimate Median (95% CI) (final model no. 511, bootstrap): 0.534 (0.331–0.823) L/h
Vc/F, Bootstrap estimate Median (95% CI) (final model no. 511, bootstrap): 14.8 (13.9–15.5) L
Vp/F, Bootstrap estimate Median (95% CI) (final model no. 511, bootstrap): 2.49 (1.74–3.26) L
Effect of formulation on Ka, Estimate (95% CI) (final model no. 511, multiplier, tablet vs suspension): 0.362 (0.262–0.462)
Effect of body weight on Vc/F, Estimate (95% CI) (final model no. 511, power exponent on body weight/62.6): 1.04 (0.960–1.12)
Ka, Estimate (95% CI) (final model no. 511, typical value (suspension, not within 2 h after a meal)): 1.50 (1.25–1.75) 1/h
Entire AUC, Maximum [1, 4]: 4429 µg·h/mL
Entire AUC, Minimum [1, 4]: 1404 µg·h/mL
Entire Cmax, Maximum [1, 4]: 46800 ng/mL
Entire Cmax, Minimum [1, 4]: 14300 ng/mL
CL/F, Maximum [1, 5]: 0.400 L/h
CL/F, Mean [1, 5]: 0.216 L/h
CL/F, Median [1, 5]: 0.212 L/h
CL/F, Minimum [1, 5]: 0.116 L/h
Vc/F, Maximum [1, 5]: 34.4 L
Vc/F, Mean [1, 5]: 15.1 L
Vc/F, Median [1, 5]: 14.7 L
Vc/F, Minimum [1, 5]: 7.66 L
AUC_d1, Maximum [1, 6]: 784.7 µg·h/mL
AUC_d1, Minimum [1, 6]: 127.0 µg·h/mL
Cmax_d1, Maximum [1, 6]: 41000 ng/mL
Cmax_d1, Mean [1, 6]: 23400 ng/mL
Cmax_d1, Median [1, 6]: 22900 ng/mL
Cmax_d1, Minimum [1, 6]: 10300 ng/mL
AUC_d5, Maximum [1, 7]: 1156 µg·h/mL
AUC_d5, Minimum [1, 7]: 224.5 µg·h/mL
Cmax_d5, Maximum [1, 7]: 46800 ng/mL
Cmax_d5, Mean [1, 7]: 26600 ng/mL
Cmax_d5, Median [1, 7]: 26200 ng/mL
Cmax_d5, Minimum [1, 7]: 14300 ng/mL
Entire AUC, Maximum [1, 8]: 9652 µg·h/mL
Entire AUC, Minimum [1, 8]: 3090 µg·h/mL
Entire Cmax, Maximum [1, 8]: 104000 ng/mL
Entire Cmax, Minimum [1, 8]: 31900 ng/mL
CL/F, Maximum ([1]; 250 mg group: 750 mg on day 1 and 250 mg on days 2–5, Bayesian-estimated): 0.353 L/h
